Reference: article PMC4486003 (Biomaterials, 2015)

Tests used:
hole B = conditions: knob B mimic derived from chicken; ref [19], [20]; cited from earlier work
fibrin network = conditions: cited from earlier work
fibrin polymerization [1] = biological target: T1, fibrin polymerization (Homo sapiens, UniProt P02671+P02675+P02679); assay: Percent clottable protein; type: biochemical; conditions: from percent clottability
T1 sequence (P02675 45-491 limits assumed): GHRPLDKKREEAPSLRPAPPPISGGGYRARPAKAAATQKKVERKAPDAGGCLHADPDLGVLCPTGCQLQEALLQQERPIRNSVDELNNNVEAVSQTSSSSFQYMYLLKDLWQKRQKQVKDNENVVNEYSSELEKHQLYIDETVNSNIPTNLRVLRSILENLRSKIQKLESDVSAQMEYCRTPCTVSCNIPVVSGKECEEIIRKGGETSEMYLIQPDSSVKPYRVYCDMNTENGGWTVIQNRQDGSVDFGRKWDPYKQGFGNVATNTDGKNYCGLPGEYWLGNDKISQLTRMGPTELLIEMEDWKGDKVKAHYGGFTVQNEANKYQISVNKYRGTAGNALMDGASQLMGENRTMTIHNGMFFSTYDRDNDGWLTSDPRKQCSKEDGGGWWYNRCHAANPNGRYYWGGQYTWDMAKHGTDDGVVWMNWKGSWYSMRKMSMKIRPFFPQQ
T1 sequence (P02679 27-433 partner limits assumed): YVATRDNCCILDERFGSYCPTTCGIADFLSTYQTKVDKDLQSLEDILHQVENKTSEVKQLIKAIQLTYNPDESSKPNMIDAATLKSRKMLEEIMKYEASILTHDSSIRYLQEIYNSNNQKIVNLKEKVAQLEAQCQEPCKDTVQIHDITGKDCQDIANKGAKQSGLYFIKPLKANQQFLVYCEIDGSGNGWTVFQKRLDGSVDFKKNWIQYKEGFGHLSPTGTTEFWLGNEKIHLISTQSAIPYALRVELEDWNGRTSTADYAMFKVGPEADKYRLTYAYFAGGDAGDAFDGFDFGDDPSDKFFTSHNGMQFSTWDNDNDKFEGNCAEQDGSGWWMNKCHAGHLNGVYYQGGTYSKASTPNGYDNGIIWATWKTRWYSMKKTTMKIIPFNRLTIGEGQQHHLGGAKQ
T1 sequence (P02671 36-866 partner limits assumed): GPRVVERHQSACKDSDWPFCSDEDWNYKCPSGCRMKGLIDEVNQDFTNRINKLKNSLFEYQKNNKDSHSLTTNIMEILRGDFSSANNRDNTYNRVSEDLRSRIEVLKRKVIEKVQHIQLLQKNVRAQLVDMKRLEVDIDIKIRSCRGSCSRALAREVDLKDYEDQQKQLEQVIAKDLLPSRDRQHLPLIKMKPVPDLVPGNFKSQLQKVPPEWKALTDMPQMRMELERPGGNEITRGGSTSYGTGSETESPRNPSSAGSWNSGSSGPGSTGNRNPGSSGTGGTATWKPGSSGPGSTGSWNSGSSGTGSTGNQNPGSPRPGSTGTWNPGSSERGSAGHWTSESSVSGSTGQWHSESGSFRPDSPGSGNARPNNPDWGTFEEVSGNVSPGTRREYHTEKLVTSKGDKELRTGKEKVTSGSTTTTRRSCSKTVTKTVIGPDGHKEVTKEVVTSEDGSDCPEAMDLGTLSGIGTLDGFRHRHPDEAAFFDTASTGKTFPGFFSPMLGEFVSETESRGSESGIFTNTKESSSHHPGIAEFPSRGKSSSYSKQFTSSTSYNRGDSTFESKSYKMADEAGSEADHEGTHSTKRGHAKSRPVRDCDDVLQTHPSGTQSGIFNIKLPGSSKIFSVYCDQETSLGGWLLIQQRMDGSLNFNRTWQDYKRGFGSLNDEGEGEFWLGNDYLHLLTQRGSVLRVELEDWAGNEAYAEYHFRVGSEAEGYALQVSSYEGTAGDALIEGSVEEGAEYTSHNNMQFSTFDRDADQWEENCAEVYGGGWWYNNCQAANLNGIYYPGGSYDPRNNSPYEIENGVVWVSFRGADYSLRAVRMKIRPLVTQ
Procedure, shortened: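 Test compound at final 1, 0.25 or 0.1 mM was added to clots at pH 7.4 (25 mM HEPES, 150 mM NaCl) with final fibrinogen 1 mg/mL, thrombin 0.25 U/mL and CaCl₂ 5 mM. A350 was read every minute for 1 h. Clot liquor was then assayed for total protein (Quant-it). Percent clottable protein was computed against fibrinogen-only, no-thrombin samples.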

single fibrin fibers = assay: Single fibrin fiber breaking strain/extensibility; design: species or system human; conditions: for average single fiber breaking strain: percentage of original fiber length, 305 nm/s
Procedure, shortened: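 Fibrinogen and test compound were preincubated at 37°C for 15 min at pH 7.4 (140 mM NaCl, 10 mM HEPES, 5 mM CaCl₂); test compound finals were 1 mM, 250 μM and 100 μM. Thrombin and FXIII were added (finals: fibrinogen 3.2 μM, 0.3 NIH u/ml, 9.00 Loewy u/ml). Clots formed 75 min on striated substrates and were bead-labelled. An AFM tip stretched single fibers at 305 nm/s until rupture. Strain = (L′−L_initial)/L_initial, given as % of original length.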

fibrinogen Fragment D = biological target: T2, fibrinogen Fragment D (Homo sapiens, UniProt P02671+P02675+P02679); assay: Surface plasmon resonance; type: binding; conditions: SPR; concentrations 5 μM to 1.5 mM
T2 sequence (P02675 164-491 limits assumed): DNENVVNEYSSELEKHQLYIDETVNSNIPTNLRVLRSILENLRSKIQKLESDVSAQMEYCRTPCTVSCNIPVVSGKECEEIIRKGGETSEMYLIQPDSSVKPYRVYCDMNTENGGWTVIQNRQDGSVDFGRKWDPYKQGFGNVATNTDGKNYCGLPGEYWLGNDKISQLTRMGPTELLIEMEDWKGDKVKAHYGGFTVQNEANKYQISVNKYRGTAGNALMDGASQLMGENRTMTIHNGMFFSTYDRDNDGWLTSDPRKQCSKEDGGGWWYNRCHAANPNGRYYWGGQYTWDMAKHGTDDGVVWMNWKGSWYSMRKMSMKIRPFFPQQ
T2 sequence (P02679 89-432 partner limits assumed): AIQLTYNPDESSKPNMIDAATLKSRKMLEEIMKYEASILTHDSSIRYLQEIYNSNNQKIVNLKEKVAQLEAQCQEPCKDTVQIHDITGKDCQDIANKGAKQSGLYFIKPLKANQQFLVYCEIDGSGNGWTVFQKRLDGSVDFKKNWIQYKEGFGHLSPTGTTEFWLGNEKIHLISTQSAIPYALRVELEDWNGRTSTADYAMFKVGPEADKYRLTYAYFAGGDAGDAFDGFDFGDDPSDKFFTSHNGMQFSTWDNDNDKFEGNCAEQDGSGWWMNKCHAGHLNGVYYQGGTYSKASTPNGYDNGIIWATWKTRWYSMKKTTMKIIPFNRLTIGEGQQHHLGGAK
T2 sequence (P02671 124-225 partner limits assumed): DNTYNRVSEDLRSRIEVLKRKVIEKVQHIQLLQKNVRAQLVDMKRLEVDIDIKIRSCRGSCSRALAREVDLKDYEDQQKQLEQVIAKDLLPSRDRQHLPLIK
Procedure, shortened: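 Fragment D came from human fibrinogen (2 mg/mL) digested overnight at room temperature with plasmin (0.1 U/mL), then isolated on GPRPAA beads. It was covalently coupled to self-assembled-monolayer gold chips to about 1500 RU in 3 flow cells, with 1 reference cell. Test compound was run at five concentrations (5 μM–1.5 mM) in duplicate: 25 μL/min for 4 min, then 5 min dissociation. Kinetic models were fitted and judged by residuals.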

fibrin polymerization [2] = conditions: high concentrations; ref [15]; cited from earlier work
[3] = biological target: human fibrinogen Fragment D (human); assay: SPR
[4] = 1:1 molar ratio fibrinogen:knob mimic, ref [11]

In the case of AHRP, the binding specificity (hole B) is listed as “only bind to hole B”.

For GHRPY [reference compound], the “network structure and fibrinolysis” value (fibrin network; bovine knob B mimic, ref [18], [21]) is given as “altered network structure and delayed fibrinolysis”.

In the case of GPSPFPAC-PEG, the “inhibition of polymerization (in words)” value (fibrin polymerization [1]; 1 mM) is reported as “significantly inhibited”.

For AHRPYAAC-PEG, the “complex modulus (G*)” value (fibrin network; [4]) is listed as “increased the complex modulus”, the susceptibility to degradation (fibrin network; [4]) is listed as “decreased susceptibility to degradation” and the “average single fiber breaking strain” value (single fibrin fibers; 100 μM) is listed as 171%. The “average single fiber breaking strain” value (single fibrin fibers; 250 μM) was 164%, the “average single fiber breaking strain” value (single fibrin fibers; 1 mM) was 202% and the “increase of average breaking strain vs unmodified fibrin fibers” value (single fibrin fibers; 1 mM, stretched at 305 nm/s) was 20%. The “fiber extensibility (in words)” value (single fibrin fibers; concentrations above its Kd) was “increase extensibility of fibers”, the “fiber extensibility (in words)” value (single fibrin fibers; concentrations near its Kd) was “decreases the extensibility of fibers” and the “binding to fragment D (in words)” value (fibrinogen Fragment D) was “at a minimum, micromolar concentrations of PEGylated knob B peptides are required to observe binding to fibrinogen”.

In the case of Gly-Pro-Arg-Pro [GPRP], the fibrin polymerization (fibrin polymerization [2]) is listed as “polymerization is inhibited”.

For GPSPFPAC, the “effect on polymerization (in words)” value (fibrin polymerization [1]; all concentrations tested) was “not significantly affected”.

B1: PEGylated knob B peptide AHRPYAAC-PEG (peptide)
peptide: AHRPYAAC
modifications: not fully specified; 5 kDa maleimide-PEG conjugated to the cysteine-terminated peptide
B1 gave a Kd1 (2-site model, higher-affinity site, assumed knob B:hole b) [3] of 57 µM.
